An excerpt weighted towards active compounds, which were near 1.4% of everything screened.
TNAP inh no acc: human TNAP enzyme inhibitors, primary screen, biochemical, luminescent, no phosphate acceptor, uHTS. Alkaline phosphatase, tissue-nonspecific isozyme (Homo sapiens), P05186. purified TNAP, CDP-star luminescence, 30 min. inhibition, % at 20 µM. 0.26% of 200,000 active. AID 1012, 2008;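 active = tissue-nonspecific alkaline phosphatase inhibition above about 50% at 20 µM in the single-dose screen, limit read from the data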;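 also: 0% = DMSO negative control and 100% = EDTA positive control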
CHT PAM: CHT positive allosteric modulators, primary screen, cell-based, membrane potential dye, choline EC20; High affinity choline transporter 1 (Homo sapiens), Q9GZV3; B-score at 10 µM; AID 488977, 2010; CHT-expressing cells; hits give high values; LV-AA mutant CHT in HEK293 cells; 0.49% of 310,000 active;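 active = initial fluorescence not abnormally high and integrated response B-score, plate-corrected, over 3 SD above library mean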
ABCB6 inh MLPCN: ABCB6 transporter inhibitors, primary screen, K562-ABCB6 cells, flow cytometry, MLPCN library | ATP-binding cassette sub-family B member 6 (Homo sapiens), Q9NP58 | K562-ABCB6 porphyrin accumulation, 1 h; hits give low values | fluorescence ratio to DMSO, % at 10 µM | 0.19% of 360,000 active | AID 602162, 2011;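 active = fluorescence ratio to DMSO below 75%, the collection mean minus 3 SD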;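 also: signal is porphyrin accumulated inside mitochondria; 100% equals median channel fluorescence of DMSO control wells; lower ratio means ABCB6 inhibition with less porphyrin fluorescence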
Target sequence (Q9NP58 whole entry, looked up): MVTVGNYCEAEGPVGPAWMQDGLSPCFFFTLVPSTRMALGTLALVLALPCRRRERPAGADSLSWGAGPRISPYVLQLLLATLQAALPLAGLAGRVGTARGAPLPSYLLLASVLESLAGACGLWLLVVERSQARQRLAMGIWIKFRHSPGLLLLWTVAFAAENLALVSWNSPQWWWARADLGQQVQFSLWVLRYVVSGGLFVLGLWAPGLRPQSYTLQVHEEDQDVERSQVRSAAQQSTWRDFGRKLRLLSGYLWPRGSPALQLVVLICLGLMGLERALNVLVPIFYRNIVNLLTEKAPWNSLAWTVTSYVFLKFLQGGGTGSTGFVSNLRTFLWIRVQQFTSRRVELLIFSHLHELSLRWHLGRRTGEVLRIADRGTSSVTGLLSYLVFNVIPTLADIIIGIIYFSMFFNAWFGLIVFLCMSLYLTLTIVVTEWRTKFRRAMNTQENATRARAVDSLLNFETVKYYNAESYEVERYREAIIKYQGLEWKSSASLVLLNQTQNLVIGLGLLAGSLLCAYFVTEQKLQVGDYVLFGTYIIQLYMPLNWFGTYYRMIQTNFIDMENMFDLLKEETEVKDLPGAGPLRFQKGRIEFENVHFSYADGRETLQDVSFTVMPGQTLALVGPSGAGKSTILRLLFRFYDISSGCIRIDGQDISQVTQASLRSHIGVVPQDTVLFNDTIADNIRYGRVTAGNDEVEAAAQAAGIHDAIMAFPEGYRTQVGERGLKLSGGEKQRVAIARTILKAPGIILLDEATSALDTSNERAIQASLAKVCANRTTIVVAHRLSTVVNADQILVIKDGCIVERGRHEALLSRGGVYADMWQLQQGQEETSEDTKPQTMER
CHT block: inhibitors of human choline transporter CHT; AID 488975, 2010; High affinity choline transporter 1 (Homo sapiens), Q9GZV3; B-score at 10 µM; CHT-expressing cells, membrane potential dye, choline response; hits give low values; 0.86% of 310,000 active;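 active = B-score over 3 SD under the library average, and starting fluorescence ratio not unusually high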;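 also: choline stimulus applied at its EC90 after an EC20 pre-addition; B-score computed on integrated fluorescence ratio after choline addition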
TNAP act hiacc: TNAP activators at high phosphate acceptor level, primary screen, biochemical, luminescence, uHTS. activation factor at 20 µM. purified TNAP, CDP-star luminescence, 1 M DEA, 30 min; hits give high values; 0 = EDTA background, 1 = DMSO-only activity. Alkaline phosphatase, tissue-nonspecific isozyme (Homo sapiens), P05186. 200,000 tested, under 10 active;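 active = activation factor at least 2 at 20 µM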
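Measured by: Luminescent substrate turnover signal | Test system: Human TNAP | Input: TNAP 1/800 final | Dosing: 20 µM single point | Schedule: 30 min, room temperature | Controls: EDTA wells as negative control, DMSO wells as positive control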
TNAP inh hi DEA: human TNAP enzyme inhibitors, primary screen, biochemical, luminescent, high phosphate acceptor level, uHTS | Alkaline phosphatase, tissue-nonspecific isozyme (Homo sapiens), P05186 | purified TNAP, CDP-star luminescence, 1 M DEA | inhibition, % at 20 µM | 0.03% of 200,000 active | AID 1135, 2008;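 active = over 50% inhibition of tissue-nonspecific alkaline phosphatase at 20 µM in the single-dose screen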;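 also: plate controls were DMSO wells for no effect and EDTA-quenched wells as full inhibition for full effect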
CHT act confirm: CHT activators, confirmation, cell-based, membrane potential dye, duplicate | shares compounds with CHT PAM | CHT-expressing cells, membrane potential dye fluorescence (FDSS); % of choline EC20–EC90 response window; HEK293 expressing CHT LV-AA mutant; choline added at its EC20 | activation, % at 10 µM | 91% of 2,500 active | AID 504833, 2011;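 active = primary screen active, with duplicate mean activation above negative control mean plus 3 SD, cut at about 11% in these data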
HEK293 MP dye: membrane potential response in parental HEK293 cells, counter-screen for CHT activator project, cell-based, membrane potential dye; shares compounds with CHT PAM; membrane potential dye fluorescence (FDSS); measured after EC20 choline addition; ratio readout change at 10 µM, hits read low; 62% of 2,500 active; AID 623908, 2012;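 active = duplicate-averaged ratio beyond 3 SD from buffer wells, up or down, though filed actives are nearly all decreases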
Active calls of the source: *; i = inactive; . = not tested or not shown.

SMILES	TNAP inh no acc	CHT PAM	ABCB6 inh MLPCN	CHT block	TNAP act hiacc	TNAP inh hi DEA	CHT act confirm	HEK293 MP dye
Cc1cccc(Cn2c(N3CCN(C)CC3)nc3c2c(=O)[nH]c(=O)n3C)c1	.	i	95.0	i	.	.	.	.
CCCc1nc2ccccc2c(C(=O)OC(C)C(=O)NCc2ccc3c(c2)OCO3)c1CC (configuration not stated)	-16.3	7.71*	102.0	i	1	-2.6	35.8*	i
Cc1cc(N2CCCC2)nc2ccccc12	-10.2	i	98.0	i	1.1	-5.9	47.8*	-57.9*
COc1ccc(C(=O)C(C)[n+]2ccc(C)c3ccccc32)cc1[N+](=O)[O-] (configuration not stated)	.	6.53*	237.0	i	.	.	42.6*	-39.8*
COc1ccc(C(CCNCc2ccc(N(C)C)cc2)c2ccccc2)cc1 (configuration not stated)	.	7.02*	89.0	i	.	.	9.5	i
O=C1NC[C@H](CCCCN2C[C@H](Cc3ccc(O)cc3)N(CCc3ccccc3)C(=O)C2=O)N(CC2CCCCC2)C1=O	.	.	101.0	.	.	.	.	.
CCO[C@H]1OC(C(=O)NCc2nc3ccccc3[nH]2)=C[C@@H](C2CC2)[C@@H]1CCCO	-7.5	i	101.0	i	1.1	-6.8	25.8*	i
NC(c1csc(Nc2ccc(C(=O)NCCO)cc2)n1)C1CCCCC1 (configuration not stated)	.	.	91.0	.	.	.	.	.
CN(C)C(/C=C/Nc1ccc([N+](=O)[O-])cc1)=C(C#N)C#N	-6.4	7.08*	95.0	i	1	2.2	29.9*	-54.8*
Cc1ccccc1-n1nc(CSc2nc3ccccc3[nH]2)c(-c2ccccc2)c1N	-272.9	i	101.0	i	1	-2.3	35.0*	i
CN1CCN(C(=O)Cn2c(=O)oc3cc(S(=O)(=O)NCc4ccccc4)ccc32)CC1	-3.9	i	102.0	i	1.1	-5.2	.	.
Cn1c(=O)n(C)c2cc(/C=N/n3cnnc3)ccc21	-4.6	8.75*	105.0	i	1	-1.3	69.8*	-68.6*
C=CCN(CC=C)Cc1c(C)[nH]c2c(C)c(C)ccc2c1=O	-9.8	i	114.0	i	1.1	-8.0	.	.
COc1ccc(CCNC(=O)c2ccc(F)c(S(=O)(=O)N3CCCCC3)c2)cc1	.	.	99.0	.	.	.	.	.
Fc1ccc(CNCc2ccccc2Cl)cc1	-12.6	i	97.0	i	1	-4.7	.	.
Cn1c(=O)c2c(nc(N3CCN(C(=O)c4ccco4)CC3)n2CCSc2ncccn2)n(C)c1=O	2.1	7.12*	92.0	i	1	-2.0	56.7*	-58*
O=C(CC1SCCNC1=O)Nc1ccc(F)c(Cl)c1 (configuration not stated)	-8.8	i	103.0	i	1.1	-6.6	.	.
CCn1c(SCC(=O)N2CCCc3ccccc32)nc2cccnc21	-19.2	i	99.0	i	1.1	-5.8	.	.
O=C(CCn1cccn1)N1CCCC(N2CCN(c3cccc(Cl)c3)CC2)C1 (configuration not stated)	.	i	102.0	i	.	.	.	.
CCCCOc1ccc(C(=O)NCCOc2cccc(OC)c2)cc1	.	i	99.0	i	.	.	.	.
CCOC(=O)c1c(NC(=O)COc2cccc3c2CCN(C)C3=O)sc2c1CCC2	-5.9	i	92.0	i	1	-0.7	25.2*	i
Cc1ccc(S(=O)(=O)Nc2ccc(C(=O)N3CCCC3)cc2)c(C)c1NS(C)(=O)=O	.	i	100.0	i	.	.	.	.
Cc1ccc(S(=O)(=O)NCC(=O)NCC(=O)N(C)Cc2ccc3ccccc3c2)cc1C	.	i	102.0	i	.	.	.	.
Cc1cc(=O)oc2c(C)c(OCC(=O)NC3CC(C)(C)NC(C)(C)C3)ccc12	.	8.16*	105.0	i	.	.	46.8*	-54.2*
CC1(C(=O)NS(=O)(=O)c2cccc(C#N)c2)CCN1C(=O)C1(c2ccc(Cl)cc2)CC1 (configuration not stated)	.	.	93.0	.	.	.	.	.
SMILES	TNAP inh no acc	CHT PAM	ABCB6 inh MLPCN	CHT block	TNAP act hiacc	TNAP inh hi DEA	CHT act confirm	HEK293 MP dye
CCCN1CCc2c(sc3nc(SCC)n(-c4ccc(OC)cc4)c(=O)c23)C1	.	.	92.0	.	.	.	.	.
CCN1CCN(c2nc3c(c(=O)[nH]c(=O)n3C)n2CCSc2nc3ccccc3s2)CC1	-5.1	13*	100.0	i	1	-2.8	40.3*	-45.4*
CN(Cc1ccccc1)C(=O)c1[nH]cnc1C(=O)N[C@@H](CCCCNC(=O)OC(C)(C)C)C(=O)OC(C)(C)C	0.7	10.8*	101.0	i	1	-3.9	20.0*	i
CCN(CC)CCCNc1nc2ccccc2[nH]1	-8.0	7.8*	101.0	i	1	-1.6	34.8*	-34.5*
CC(C)C[C@H]1CN=C(Nc2ccccc2)N1CC1CCC(C(C)(C)C)CC1 (some centres not stated)	.	28.5*	97.0	i	.	.	59.0*	i
C/C(=N\OCC(=O)OCC(=O)NC(=O)c1ccccc1)c1ccc2c(c1)OCO2	.	i	100.0	i	.	.	.	.
Cc1sc2ncnc(N3CCN(S(=O)(=O)c4ccc(C(C)(C)C)cc4)CC3)c2c1C	.	.	84.0	.	.	.	.	.
Cc1ccc(-c2c(C(=O)N(C)Cc3ccccc3)oc(=O)c3ccccc23)cc1	1.7	i	95.0	i	1.1	-8.3	32.5*	i
Cc1ccnc(NC(=O)CCC2CCCCC2)c1	-9.7	i	88.0	i	1	-1.0	27.1*	i
CC(C)CCN1C(Nc2ccccc2)=NC[C@@H]1Cc1ccccc1	.	6.97*	99.0	i	.	.	20.9*	i
Cc1cc(C)n2nc(C(=O)Nc3ccc(S(=O)(=O)N4CCCCC4)cc3)nc2n1	-9.7	i	79.0	i	1	-4.5	21.7*	-23.9*
Cc1nc2c(nc1C)C(=O)c1ccccc1C2=O	.	.	100.0	.	.	.	.	.
CN1CCN(Cc2nc3c(c(=O)n(C)c(=O)n3C)n2CCCc2ccccc2)CC1	-4.6	7.99*	99.0	i	1	-3.8	48.0*	-36.3*

Assay outcomes deposited in PubChem BioAssay by several laboratories.
